Calls of active or inactive are those of the source. The calls are words filed in the database; no cut-off is given here.
Columns and labels:
MDCK [1] = assay: Induction of intracellular calcium level in MDCK cells assessed as net peak value at 10 uM by Fura-2 in calcium free medium; format: functional, Canis lupus familiaris
Procedure, shortened: (§1)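 Fura-2-loaded MDCK suspension (0.5 million cells/mL) in Ca2+-free medium, where CaCl2 was replaced by 0.1 mM EGTA; 25 °C, stirred cuvette. Signals recorded at 340/380 nm excitation and 510 nm emission every 1 s. Store depletion used 1 μM thapsigargin, applied before compound or after 220 s compound preincubation. Phospholipase C tests used 10 μM ATP and 2 μM U73122. [Ca2+]i calculated with Kd 155 nM. Means ± SEM, n = 5.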

MDCK [2] = assay: Induction of intracellular calcium level in MDCK cells at 10 uM by Fura-2 in calcium free medium in presence of 10 uM U73343 inactive analogue of U73122 phospholipase C inhibitor; format: functional, cell-based; settings: Canis lupus familiaris
Procedure, shortened: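 MDCK cells were trypsinized, recovered 1 h, then loaded with 2 μM fura-2/AM for 30 min at 25 °C. They were read in a stirred cuvette at 25 °C (0.5 million cells/mL) in Ca2+-free medium with 0.1 mM EGTA in place of CaCl2. Ex 340/380 nm, em 510 nm, 1 s intervals. Pretreatment was 2 μM U73122 or 10 μM U73343 before ATP. Kd 155 nM; n=5.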

MDCK [3] = assay: Induction of intracellular calcium level in MDCK cells at 100 uM by Fura-2 in calcium free medium in presence of phospholipase C inhibitor U73122; settings: Canis lupus familiaris
MDCK [4] = assay: Induction of intracellular calcium level in MDCK cells at 50 uM by Fura-2 in presence of calcium relative to diallyl trisulfide; format: functional, Canis lupus familiaris
MDCK [5] = assay: Cytotoxicity against MDCK cells assessed as decrease in cell viability after 16 hrs by tetrazolium salt WST-1 assay; format: functional, cell-based; settings: Canis lupus familiaris
Procedure, shortened: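 MDCK cells plated at 1 × 10^4 per well and grown 24 h to 70% confluence, then exposed 16 h to compound (0–2 mM range). Cells washed, then incubated 2 h at 37 °C with WST-1; absorbance read at 450 nm. Values expressed as percent of vehicle control (0.1% DMSO). n = 5.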

MDCK [6] = assay: Cell cycle arrest in MDCK cells assessed as accumulation at G1 phase at 100 uM after 16 hrs by flow cytometric analysis (reference value: 55.7%); format: functional, Canis lupus familiaris
MDCK [7] = assay: Cell cycle arrest in MDCK cells assessed as accumulation at S phase at 100 uM after 16 hrs by flow cytometric analysis (reference value: 24.5%); format: functional, Canis lupus familiaris
MDCK [8] = assay: Cell cycle arrest in MDCK cells assessed as accumulation at G2/M phase at 100 uM after 16 hrs by flow cytometric analysis (reference value: 19.8%); format: functional, Canis lupus familiaris
MDCK [9] = assay: Cell cycle arrest in MDCK cells assessed as accumulation at subG1 phase at 100 uM after 16 hrs by flow cytometric analysis (reference value: 0.5%); format: functional, Canis lupus familiaris
MDCK [10] = assay: Induction of intracellular calcium level in MDCK cells at 25 to 100 uM by Fura-2 in presence of extracellular calcium; format: functional, cell-based; settings: Canis lupus familiaris
Procedure, shortened: (§2)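 Trypsinized cells recovered 1 h, then loaded with 2 μM fura-2/AM for 30 min at 25 °C. Cells washed and resuspended in Ca2+-containing medium (2 mM CaCl2, 2 mM HEPES, pH 7.4); 0.5 million cells/mL in a stirred cuvette at 25 °C. Compound added at 30 s and recorded to 250 s. Excitation at 340/380 nm, emission at 510 nm. Calibration used Triton X-100 then 10 mM EGTA; Kd 155 nM. n = 5.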

MDCK [11] = assay: Induction of intracellular calcium level in MDCK cells assessed as sustained phase at 100 uM within 250 secs by Fura-2 in presence of extracellular calcium; format: functional, cell-based; settings: Canis lupus familiaris; procedure, shortened: as §2
MDCK [12] = assay: Induction of intracellular calcium level in MDCK cells assessed as rise in fura-2 340/380 excitation signal ratio at 100 uM treated at 30 secs by Fura-2 in presence of extracellular calcium; format: functional, cell-based; settings: Canis lupus familiaris; procedure, shortened: as §2
MDCK [13] = assay: Induction of intracellular calcium level in MDCK cells at 100 uM by Fura-2 in calcium free medium in presence of endoplasmic reticulum Ca2+-ATPase inhibitor thapsigargin; format: functional, cell-based; settings: Canis lupus familiaris; procedure, shortened: as §1
MDCK [14] = assay: Induction of intracellular calcium level in MDCK cells at 100 uM preincubated 220 secs by Fura-2 in calcium free medium in presence of endoplasmic reticulum Ca2+-ATPase inhibitor thapsigargin; format: functional, cell-based; settings: Canis lupus familiaris; procedure, shortened: as §1
MDCK [15] = assay: Induction of intracellular calcium level in MDCK cells at 100 uM by Fura-2 in presence of calcium and 1 uM nicardipine L-type calcium channel blocker; format: functional, cell-based; settings: Canis lupus familiaris
Procedure, shortened: (§3)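 Fura-2-loaded MDCK cells in Ca2+-containing medium at 25 °C, pretreated 1 min with the 1 μM L-type blocker before 100 μM compound was added at 30 s. Response taken as net area under the [Ca2+]i curve from 30 to 250 s, expressed as percent of unblocked control. Means ± SEM of five experiments.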

MDCK [16] = assay: Induction of intracellular calcium level in MDCK cells at 100 uM assessed as calcium influx by Fura-2 in presence of calcium and 1 uM verapamil L-type calcium channel blocker; format: functional, cell-based; settings: Canis lupus familiaris; procedure, shortened: as §3
MDCK [17] = assay: Induction of intracellular calcium level in MDCK cells at 100 uM assessed as calcium influx by Fura-2 in presence of calcium and 1 uM diltiazem L-type calcium channel blocker; format: functional, cell-based; settings: Canis lupus familiaris; procedure, shortened: as §3
MDCK [18] = assay: Induction of intracellular calcium level in MDCK cells at 100 uM by Fura-2 in presence of calcium and 10 nM phorbol myristate acetate protein kinase C activator; format: functional, cell-based; settings: Canis lupus familiaris
Procedure, shortened: (§4)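 Fura-2-loaded MDCK cells in Ca2+-containing medium (2 mM CaCl2, pH 7.4) at 25 °C, pretreated with 10 nM phorbol myristate acetate or 2 μM GF109203X before 100 μM compound. [Ca2+]i was read from the 340/380 nm fura-2 ratio. n = 5.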

MDCK [19] = assay: Induction of intracellular calcium level in MDCK cells at 100 uM by Fura-2 in presence of calcium and 2 uM GF109203 X acetate protein kinase C inhibitor; format: functional, cell-based; settings: Canis lupus familiaris; procedure, shortened: as §4
MDCK [20] = assay: Induction of intracellular calcium level in MDCK cells at 1 uM by Fura-2 in presence of extracellular calcium; settings: Canis lupus familiaris

| Structure (SMILES) | Activity (MDCK [3]) | Activity (MDCK [5]) | IC50 (MDCK [5]) [mM] | Activity (MDCK [6]) [%] | Activity (MDCK [7]) [%] | Activity (MDCK [8]) [%] | Activity (MDCK [9]) [%] | other results |
| --- | --- | --- | --- | --- | --- | --- | --- | --- |
| Nc1ncnc2c1ncn2[C@@H]1O[C@H](COP(=O)(O)OP(=O)(O)OP(=O)(O)O)[C@@H](O)[C@H]1O [ADENOSINE TRIPHOSPHATE] | inactive |  |  |  |  |  |  | Activity (MDCK [1]): 132 nM; Activity (MDCK [2]): Active |
| C=CCSSCC=C [DIALLYLDISULFIDE] |  | Dose-dependent effect | 1.82 | 53.3 | 26.8 | 20 | 7.1 | Activity (MDCK [4]): 45.6% |
| C=CCSSSCC=C [ALLITRIDIN] | Active |  | 0.05 | 26.8 | 34.6 | 38.6 | 33.1 | Activity (MDCK [10]): Dose-dependent effect; Activity (MDCK [11]): Active; Activity (MDCK [12]): Active; Activity (MDCK [13]): inactive; Activity (MDCK [14]): inactive; Activity (MDCK [15]): inactive; Activity (MDCK [16]): Active; Activity (MDCK [17]): Active; Activity (MDCK [18]): Active; Activity (MDCK [19]): Active; Activity (MDCK [20]): inactive |
| C=CCSCC=C [DIALLYL SULFIDE] |  | Dose-dependent effect | 3.26 | 53.3 | 27.7 | 19 | 1.1 | Activity (MDCK [4]; Canis lupus familiaris): inactive |

From ChEMBL document CHEMBL2203169, “Effect of allyl sulfides from garlic essential oil on intracellular ca2+ levels in renal tubular cells” (J Nat Prod, 2012)
